Fibroblast inh = blocks proliferation of human lung fibroblasts. AID 719. LL 47 human lung fibroblast viability, ATP luminescence; stronger effect = lower value. hit rate 1.1% among 85,000. viability, % at 10 µM;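 active means viability at or below 50% in the single dose screen; inactive means viability above 50%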;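 further: compound exposure lasted 72 h before the ATP readout; 100% = median luminescence of untreated cell-only wells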
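Assay system: human lung fibroblast line LL 47, low passage. Input: 1,150 fibroblasts seeded per well. Times: overnight cell rest, 72 h compound treatment at 37 °C. Evaluation: % viability of median cell-only signal. Technique: luminescent ATP detection, CellTiter-Glo. Control set: cell-only wells, no compound.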
HUVEC prolif 384 = inhibitors of human endothelial cell proliferation; HUVEC proliferation, CellTiter-Glo luminescence, 72 h; stronger effect = lower value; viability, % at 10 µM (by protocol); hit rate 1.1% among 86,000; AID 648;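 active means viability at or below 30%; inactive means viability above 30%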;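 further: 100% = median luminescence of DMSO-only cell control wells on each plate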
H69AR growth 86K = blocks growth of human H69AR lung tumor cells. H69AR lung tumor viability, ATP luminescence, 72 h; stronger effect = lower value. viability, % at 10 µM. hit rate 6% among 85,000. AID 598;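 active means viability at or below 40%; inactive means viability above 40%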;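 further: multidrug resistant small cell line overexpressing MRP-1 efflux transporter; 100% = mean luminescence of untreated control wells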
HCT116 PTEN-null = PTEN-deleted cell growth suppression | HCT116 PTEN-null viability, CellTiter-Glo, 60 h; stronger effect = lower value | viability, % at 10 µM | hit rate 1.2% among 140,000;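 active means viability at or below a set limit, 4 SD under the median of all tested compounds, cut at about 3.7% in these data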;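 further: PTEN knockout HCT116 line with beta catenin targeted HCT116 as companion control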
HCT116 bCat-KO = beta-catenin-lacking colon tumor cell growth suppression; HCT116 beta-catenin knockout viability, CellTiter-Glo, 60 h; stronger effect = lower value; AID 818; hit rate 1.5% among 140,000; viability, % at 10 µM;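 active means viability at or under a set limit, the compound median less 4 SD, cut at about 6% in these data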;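 further: 0% = Hyamine 1622 control at 20 µM and 100% = untreated cell control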
* = called active by the depositor; / = no result shown. The entries come from a sample that favours hits as a whole.

SMILES	Fibroblast inh	HUVEC prolif 384	H69AR growth 86K	HCT116 PTEN-null	HCT116 bCat-KO
Cc1ccc(C(=O)N/C(=C\c2ccc(-c3cc(Cl)ccc3Cl)o2)C(=O)NCc2cccnc2)cc1	/	/	/	25.8	32.8
O=C(CNC(=O)c1cccc(Cl)c1)N/N=C/C=C/c1ccccc1	/	/	/	88.2	92.8
Oc1[nH]c2ccccc2c1N=Nc1nc2ccccc2s1	/	/	/	1.6*	1.3*
Cc1cccc(-c2cc3nc(C)cc(NCCCn4ccnc4)n3n2)c1	90.4	72.2	61.9	70.8	63.9
COc1cccc(-c2nc3sc4c(c3c(=O)[nH]2)CCCCC4)c1	/	/	/	72.5	72.1
COc1ccc(NC(=S)NNC(=O)c2nnn(-c3ccccc3)c2C)cc1	/	/	/	96.0	107.0
COc1ccccc1-n1c(SCC(=O)Nc2ccc(F)cc2)nc2c(c1=O)SCC2	96.2	89.3	19.5*	100.8	89.6
Cc1cccc(Cn2cc(/C=C/[N+](=O)[O-])c3ccccc32)c1	/	/	/	3.0*	3.2*
CC(=O)N(C)C1=C(N2CCOCC2)C(=O)c2ccccc2C1=O	/	/	/	0.8*	0.7*
N#Cc1cn(CC(=O)NCCc2c[nH]c3ccccc23)c2ccccc12	87.5	81.8	72.5	63.8	83.5
COc1ccc(NC(=O)Cn2nnc(-c3ccccc3NS(=O)(=O)c3ccc(OC)cc3)n2)cc1	/	/	/	11.5	10.2
COc1ccc2nc(SCC(=O)Nc3ccc(S(=O)(=O)N4CCCC4)cc3)c(C#N)cc2c1	100.1	90.6	6.0*	77.5	72.6
C=CCN(CC=C)C(=O)c1cc2ccccc2c(=O)o1	/	/	/	97.4	89.6
COC(=O)c1ccc2c(=O)n(CCCCCC(=O)NCc3ccc4c(c3)OCO4)c(=O)[nH]c2c1	93.7	98.0	86.6	93.9	104.2
CCOc1c(OC)cccc1C1CC(=O)Nc2cc(OC)c(OC)cc21 (stereo unspecified)	/	/	/	81.9	83.9
CC1SC(c2ccc(Cl)cc2Cl)NC1=O (stereo unspecified)	94.0	103.0	92.4	95.0	90.5
O=C1C=C(Nc2ccc(Cl)cc2)CC(c2ccco2)C1 (stereo unspecified)	87.6	78.8	25.5*	45.1	49.0
c1nc(N2CCC3(CC2)OCCO3)c2[nH]cnc2n1	95.3	88.2	89.4	101.6	93.4
O=C(Nc1cccc(-c2nc3ccccc3[nH]2)c1)c1cccc(NC(=O)c2ccco2)c1	13.3*	1.9*	1.2*	55.2	10.3
Cc1ccccc1NC(=S)NNC(=O)c1csc2c1CCC(C)C2 (stereo unspecified)	/	/	/	65.4	69.0
O=C(CCCn1c(=O)c2ccccc2n(Cc2ccccc2)c1=O)NCc1ccco1	102.6	73.0	87.8	50.2	60.6
Cc1cc(C)nc(NS(=O)(=O)c2ccc(NC(=O)c3ccc4c(c3)OCO4)cc2)n1	102.5	93.5	104.1	85.0	101.6
COc1ccccc1C(=O)Oc1ccc2c(c1)O/C(=C\c1ccncc1)C2=O	/	/	/	54.3	65.6
O=C(Nc1cccnc1)c1c(O)c2cccc3c2n(c1=O)CC3	99.6	102.5	15.2*	91.1	98.8
O=C(NCCNC(=O)c1cc(OCC(F)(F)F)ccc1OCC(F)(F)F)Nc1ccc(Cl)cc1	/	/	/	9.7	5.4*
SMILES	Fibroblast inh	HUVEC prolif 384	H69AR growth 86K	HCT116 PTEN-null	HCT116 bCat-KO
N#Cc1c(N2CCN(C(=O)c3ccccc3)CC2)nc(-c2ccccc2)c2c1CCCC2	91.3	69.0	14.5*	73.6	77.0
NC(=O)c1ccc(NC(=O)COC(=O)CC(NC(=O)c2ccccc2Cl)c2ccccc2)cc1 (stereo unspecified)	/	/	/	100.3	95.2
O=C(NNC(=O)C1CCCO1)c1ccc(F)cc1 (stereo unspecified)	/	/	/	95.4	99.6
O=C(Cc1ccc(Cl)cc1)Nc1ccc2oc(-c3ccncc3)nc2c1	8.1*	17.5*	32.5*	76.2	45.9
CCCCn1c(SCc2nc3ccccc3s2)nc2cc(S(N)(=O)=O)ccc21	93.4	78.1	15.6*	46.0	54.0
COc1ccc(C(=O)Nc2cccc(-c3nnc(-c4ccco4)o3)c2)cc1	62.4	47.2	24.1*	41.2	54.0
COCCNC(=S)N/N=C(\C)c1ccccc1O	/	/	/	8.2	4.2*
Cc1ccc2c(c1)c1c3n2CCN=C3CCC1	97.8	83.2	91.9	85.3	94.4
Cc1cc(C)c(NC(=O)COc2ccccc2C(=O)Nc2ccc3c(c2)oc2ccccc23)c(C)c1	47.0*	81.7	26.0*	47.5	67.5
CCCCCCc1cc2cc(C(=O)NC)c(=N)oc2cc1O	/	/	/	4.0	9.0
O=C(Cc1ccccc1)N/N=C/c1ccc([N+](=O)[O-])s1	/	/	/	1.0*	1.4*
Cc1csc2ncc(C(=O)Nc3ccccc3Cl)c(=O)n12	82.2	64.5	28.8*	/	/
CCC1CCCCN1CC(=O)Nc1cc(C)nn1-c1nc(C)cc(C)n1 (stereo unspecified)	80.5	71.9	18.6*	24.3	28.5
O=C(Nc1nc2cc(Cl)ccc2s1)C1CCCN(S(=O)(=O)c2cccc3cccnc23)C1 (stereo unspecified)	/	/	/	20.8	26.7
CCOc1cccc(-c2nnc3sc(-c4cc(OC)c(OC)c(OC)c4)nn23)c1	58.4	28.2*	19.3*	27.0	33.0
COc1ccc(N(CC(O)Cn2c3ccccc3c3ccccc32)S(=O)(=O)c2ccccc2)cc1 (stereo unspecified)	/	/	/	17.5	20.9
CCOC(=O)SC1=N/C(=C\c2ccc(N(C)C)cc2)C(=O)S1	108.0	86.6	26.9*	89.8	91.3
CCN(CC)S(=O)(=O)c1ccc(NC(=O)COC(=O)CCc2cc(OC)c(OC)c(OC)c2)cc1	/	/	/	90.0	90.1
O=Cc1cn(CC(=O)N2CCOCC2)c2ccccc12	96.2	92.2	96.5	97.8	98.8
CC(NS(=O)(=O)c1ccc(OCC(=O)Nc2cccc([N+](=O)[O-])c2)cc1)c1ccccc1 (stereo unspecified)	/	/	/	24.1	36.0
COC(=O)c1ccc2c(=O)n(Cc3ccco3)c(SCC(=O)Nc3ccccc3Cl)nc2c1	91.4	23.6*	16.6*	20.8	67.7
CC(=NC(C)C)C1=C(O)C(C)OC1=O (stereo unspecified)	/	/	/	94.2	90.1
O=c1sc(/C=N/Nc2ccccc2)c(Cl)n1Cc1ccccc1	/	/	/	75.9	86.8
Cc1cc(C=O)c(C)n1-c1ccc(N2CCCC2)c([N+](=O)[O-])c1	/	/	/	77.5	81.2
Cc1cc(C)c2cc(C(c3nnnn3C3CCCC3)N3CCOCC3)c(=O)[nH]c2c1 (stereo unspecified)	97.4	99.4	35.5*	84.9	87.3

Screens: PubChem, SRMLSC
